# ChEMBL document CHEMBL1131303, “New cyclooxygenase-2/5-lipoxygenase inhibitors. 2. 7-tert-butyl-2,3-dihydro-3,3-dimethylbenzofuran derivatives as gastrointestinal safe antiinflammatory and analgesic agents: variations of the dihydrobenzofuran ring” (J Med Chem, 1998)
# Assays:
# Mus musculus [1] = species: Mus musculus; assay: The compound was tested for effective dose for reduction in phenylquinone-induced abdominal constriction; assay type: functional; details: Abdomen
# Procedure, shortened: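 Phenylquinone-induced abdominal constriction assay run as an oral dose-response study. The ED50 was derived from reduction of constrictions.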
# Mus musculus [2] = assay: The compound was tested for reduction in phenylquinone-induced abdominal constriction and is expressed in % reduction at a po (per oral) dose of 70 mg/kg.; assay type: functional, Abdomen
# Procedure, shortened: (§1)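 Phenylquinone-induced abdominal constriction analgesia assay. A single oral screening dose of 70 mg/kg was given, and the read-out is percent reduction in constrictions versus control. Tebufelone and naproxen served as reference agents.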
# Mus musculus [3] = species: Mus musculus; assay: The compound was tested for reduction in phenylquinone-induced abdominal constriction; assay type: functional; details: Abdomen
# Rattus norvegicus = assay: Carrageenan paw edema index (CPE index) as ratio of the reduction in paw volume of tested compound relative to the compound tebufelone at peroral dose of 50 mg/kg.; assay type: functional; details: route oral
# [4] = biological target: T1, Prostaglandin G/H synthase 2 (Homo sapiens, UniProt P35354)
# T1 sequence (P35354 whole entry): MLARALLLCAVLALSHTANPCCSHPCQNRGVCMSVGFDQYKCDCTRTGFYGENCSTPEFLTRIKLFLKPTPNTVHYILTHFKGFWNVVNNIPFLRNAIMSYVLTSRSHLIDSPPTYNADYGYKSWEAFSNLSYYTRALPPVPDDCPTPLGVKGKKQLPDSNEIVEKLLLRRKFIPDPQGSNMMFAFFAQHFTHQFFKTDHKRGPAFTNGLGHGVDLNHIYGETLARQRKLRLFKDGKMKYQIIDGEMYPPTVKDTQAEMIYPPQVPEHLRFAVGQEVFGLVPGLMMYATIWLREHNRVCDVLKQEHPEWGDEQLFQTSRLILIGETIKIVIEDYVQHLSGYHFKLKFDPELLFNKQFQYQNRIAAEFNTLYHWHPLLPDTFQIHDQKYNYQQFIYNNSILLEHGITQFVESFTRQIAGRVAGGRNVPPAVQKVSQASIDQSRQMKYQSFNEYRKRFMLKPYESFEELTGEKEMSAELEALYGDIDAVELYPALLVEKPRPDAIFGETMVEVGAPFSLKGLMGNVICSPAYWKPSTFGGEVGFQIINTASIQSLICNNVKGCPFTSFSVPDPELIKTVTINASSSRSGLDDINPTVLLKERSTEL
# [5] = biological target: Prostaglandin G/H synthase 1 (Homo sapiens, UniProt P23219); assay: Inhibition of Prostaglandin G/H synthase 1 (COX-1).
# Prostaglandin G/H synthase 1, sequence (P23219 whole entry): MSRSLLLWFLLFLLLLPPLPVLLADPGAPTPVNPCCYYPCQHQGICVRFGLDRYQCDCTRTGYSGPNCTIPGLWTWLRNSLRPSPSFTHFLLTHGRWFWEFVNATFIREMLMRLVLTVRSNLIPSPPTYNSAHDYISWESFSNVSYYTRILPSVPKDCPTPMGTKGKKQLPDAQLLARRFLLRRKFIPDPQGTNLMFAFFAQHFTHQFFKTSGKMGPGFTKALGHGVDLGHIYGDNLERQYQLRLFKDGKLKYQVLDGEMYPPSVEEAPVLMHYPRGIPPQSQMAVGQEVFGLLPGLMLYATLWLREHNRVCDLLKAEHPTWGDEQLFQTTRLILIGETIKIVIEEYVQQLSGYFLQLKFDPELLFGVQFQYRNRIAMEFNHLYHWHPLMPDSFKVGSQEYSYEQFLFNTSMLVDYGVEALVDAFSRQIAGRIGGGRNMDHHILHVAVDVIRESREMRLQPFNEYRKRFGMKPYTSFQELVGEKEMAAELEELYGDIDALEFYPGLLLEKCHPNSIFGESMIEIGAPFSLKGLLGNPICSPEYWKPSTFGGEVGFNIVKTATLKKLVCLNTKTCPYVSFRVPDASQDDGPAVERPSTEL
# Procedure, shortened: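 Isolated human COX-1 enzyme from platelets. Duplicate samples were each tested in duplicate, and IC50 values were determined.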
# [6] = biological target: T2, Polyunsaturated fatty acid 5-lipoxygenase (Rattus norvegicus, UniProt P12527); assay: Inhibition of 5-lipoxygenase (LOX)in RBL cells; assay type: cell-based
# T2 sequence (P12527 whole entry): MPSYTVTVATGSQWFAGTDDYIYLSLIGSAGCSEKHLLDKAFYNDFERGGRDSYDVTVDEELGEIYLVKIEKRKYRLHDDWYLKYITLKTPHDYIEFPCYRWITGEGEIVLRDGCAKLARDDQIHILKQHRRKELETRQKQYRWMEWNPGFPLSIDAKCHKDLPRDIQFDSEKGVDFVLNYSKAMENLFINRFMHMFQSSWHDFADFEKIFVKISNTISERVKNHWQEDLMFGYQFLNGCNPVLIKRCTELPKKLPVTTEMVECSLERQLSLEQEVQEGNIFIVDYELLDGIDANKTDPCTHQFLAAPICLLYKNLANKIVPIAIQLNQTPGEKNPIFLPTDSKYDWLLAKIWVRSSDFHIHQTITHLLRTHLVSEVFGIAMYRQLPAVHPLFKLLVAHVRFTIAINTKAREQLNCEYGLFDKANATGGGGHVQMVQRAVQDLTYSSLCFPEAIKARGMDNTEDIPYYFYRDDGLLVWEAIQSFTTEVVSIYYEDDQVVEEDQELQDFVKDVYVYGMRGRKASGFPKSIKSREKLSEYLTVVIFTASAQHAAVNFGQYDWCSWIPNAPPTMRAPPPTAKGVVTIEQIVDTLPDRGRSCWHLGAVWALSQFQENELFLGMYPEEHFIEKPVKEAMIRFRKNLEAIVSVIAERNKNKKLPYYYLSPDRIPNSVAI
# Mus musculus [7] = assay: The compound was tested for reduction in phenylquinone-induced abdominal constriction and is expressed in % reduction at a po (per pral) dose of 70 mg/kg.; assay type: functional, Abdomen; procedure, shortened: as §1
smiles,measurement,setting,value
CC(C)(C)c1cc(C(=O)CCCC2CC2)cc2c1OCC2(C)C,ED50,Mus musculus [1],11 mg/kg
CCCCC(=O)c1cc(C(C)(C)C)c2c(c1)C(C)(C)CO2,Reduction,Mus musculus [2],38%
CCCC(=O)c1cc(C(C)(C)C)c2c(c1)C(C)(C)CO2,ED50,Mus musculus [3],21 mg/kg
CC(C)(O)CC(=O)c1cc(C(C)(C)C)c2c(c1)C(C)(C)CO2,CPE index,Rattus norvegicus,0.49
CC(C)(C)c1cc(C(=O)CCCC2CC2)cc2c1SCC2(C)C,CPE index,Rattus norvegicus,0.74
C#CCCCC(=O)c1cc2c(c(C(C)(C)C)c1)OCC2,Reduction,Mus musculus [2],67%
same,CPE index,Rattus norvegicus,0.84
CCCCC(=O)c1cc(C(C)(C)C)c2c(c1)C(C)(C)CCN2,CPE index,Rattus norvegicus,0.02
O=C(CCCC1CC1)c1ccc2c(c1)CCO2,CPE index,Rattus norvegicus,0.13
CCCCC(=O)c1cc(C(C)(C)C)c2c(c1)C(C)(C)CCO2,ED50,Mus musculus [1],53 mg/kg
same,CPE index,Rattus norvegicus,0.69
CCCCC(=O)c1ccc2c(c1)CCO2,CPE index,Rattus norvegicus,0
CC1(C)COc2ccc(C(=O)CCCC3CC3)cc21,IC50,[4],8 µM
same,IC50,[5],25 µM
same,CPE index,Rattus norvegicus,0.5
CCCC(=O)c1ccc2c(c1)C(C)(C)CO2,CPE index,Rattus norvegicus,0.31
CCCC(=O)c1cc(C(C)(C)C)c2c(c1)C(C)(C)CS2,IC50,[4],0.15 µM
same,IC50,[5],1.5 µM
same,ED50,Mus musculus [1],74 mg/kg
same,CPE index,Rattus norvegicus,1.04
CC(C)(C)c1cc(C(=O)CCCC2CC2)cc2c1NCCC2(C)C,CPE index,Rattus norvegicus,0
CCCCC(=O)c1cc2c(c(C(C)(C)C)c1)OCC2,ED50,Mus musculus [1],0.6 mg/kg
same,CPE index,Rattus norvegicus,0.69
CN1CC(C)(C)c2cc(C(=O)CCCC3CC3)cc(C(C)(C)C)c21,CPE index,Rattus norvegicus,0.36
CCc1cc(C(=O)CCCC2CC2)cc2c1OCC2(C)C,IC50,[4],5 µM
same,IC50,[5],20 µM
same,IC50,[6],18 µM
CCCCC(=O)c1cc(C(C)(C)C)c2c(c1)C(C)(C)CCN2C,IC50,[4],0.3 µM
same,IC50,[5],2 µM
same,CPE index,Rattus norvegicus,0.42
CC(C)(C)c1cc(C(=O)CCCC2CC2)cc2c1OCCC2(C)C,IC50,[4],3 µM
same,IC50,[5],20 µM
same,IC50,[6],8 µM
same,Reduction,Mus musculus [2],10%
same,CPE index,Rattus norvegicus,0.57
CC(C)(C)c1cc(C(=O)CCCC2CC2)cc2c1OCCC2,CPE index,Rattus norvegicus,0.05
CCCCC(=O)c1cc2c(c(C(C)(C)C)c1)OCCC2,CPE index,Rattus norvegicus,0.21
CC(C)(O)CC(=O)c1cc2c(c(C(C)(C)C)c1)OCC2,ED50,Mus musculus [1],21 mg/kg
same,CPE index,Rattus norvegicus,0.98
CC(C)(O)CC(=O)c1cc2c(c(C(C)(C)C)c1)OCCC2,Reduction,Mus musculus [2],50%
same,CPE index,Rattus norvegicus,0.7
C#CCCCC(=O)c1cc2c(c(C(C)(C)C)c1)OCCC2,Reduction,Mus musculus [2],79%
same,CPE index,Rattus norvegicus,1.04
CC(C)(O)CC(=O)c1cc(C(C)(C)C)c2c(c1)C(C)(C)CCO2,CPE index,Rattus norvegicus,0.48
C#CCCCC(=O)c1cc(C(C)(C)C)c2c(c1)C(C)(C)CCO2,Reduction,Mus musculus [2],46%
same,CPE index,Rattus norvegicus,0.57
CCCCC(=O)c1cc(C(C)(C)C)c2c(c1)C(C)(C)CCS2,IC50,[4],0.4 µM
same,IC50,[5],0.4 µM
same,Reduction,Mus musculus [7],17%
same,CPE index,Rattus norvegicus,0.86
CC(C)(O)CC(=O)c1ccc2c(c1)C(C)(C)CO2,CPE index,Rattus norvegicus,0.39
CCCC(=O)c1cc(C(C)(C)C)c2c(c1)C(C)(CC)CO2 (stereo not given),Reduction,Mus musculus [2],45%
same,CPE index,Rattus norvegicus,0.68
CC(C)(C)c1cc(C(=O)CCCC2CC2)cc2c1OCC2,IC50,[4],15 µM
same,IC50,[5],5 µM
same,IC50,[6],12 µM
same,ED50,Mus musculus [1],6 mg/kg
same,CPE index,Rattus norvegicus,0.5
CC1(C)COc2c(C3CCCC3)cc(C(=O)CCCC3CC3)cc21,IC50,[4],20 µM
same,IC50,[5],> 100 µM
same,CPE index,Rattus norvegicus,0.27
CN1CCC(C)(C)c2cc(C(=O)CCCC3CC3)cc(C(C)(C)C)c21,CPE index,Rattus norvegicus,0.37
COc1ccc2cc([C@H](C)C(=O)O)ccc2c1 [NAPROXEN],ED50,Mus musculus [3],1.3 mg/kg
same,CPE index,Rattus norvegicus,1.06
C#CCCCC(=O)c1cc(C(C)(C)C)c(O)c(C(C)(C)C)c1 [TEBUFELONE],ED50,Mus musculus [3],26 mg/kg
